# Results as given in ChEMBL document CHEMBL4007435, “A Rational Design of a Selective Inhibitor for Kv1.1 Channels Prevalent in Demyelinated Nerves That Improves Their Impaired Axonal Conduction” (J Med Chem, 2017).
# The source made the active and inactive calls. The rule behind the calls is not given here.
# Key:
# [1] = target: T1, Potassium voltage-gated channel subfamily A member 1 (Homo sapiens, UniProt Q09470); assay: Inhibition of Kv1.1 (unknown origin)
# [2] = target: T2, Potassium voltage-gated channel subfamily A member 1 (Rattus norvegicus, UniProt P10499); assay: Inhibition of recombinant rat Kv1.1 expressed in HEK293 cells at -90 mV holding potential by whole cell patch clamp Qpatch method; type: cell-based
# T2 sequence (P10499 whole entry): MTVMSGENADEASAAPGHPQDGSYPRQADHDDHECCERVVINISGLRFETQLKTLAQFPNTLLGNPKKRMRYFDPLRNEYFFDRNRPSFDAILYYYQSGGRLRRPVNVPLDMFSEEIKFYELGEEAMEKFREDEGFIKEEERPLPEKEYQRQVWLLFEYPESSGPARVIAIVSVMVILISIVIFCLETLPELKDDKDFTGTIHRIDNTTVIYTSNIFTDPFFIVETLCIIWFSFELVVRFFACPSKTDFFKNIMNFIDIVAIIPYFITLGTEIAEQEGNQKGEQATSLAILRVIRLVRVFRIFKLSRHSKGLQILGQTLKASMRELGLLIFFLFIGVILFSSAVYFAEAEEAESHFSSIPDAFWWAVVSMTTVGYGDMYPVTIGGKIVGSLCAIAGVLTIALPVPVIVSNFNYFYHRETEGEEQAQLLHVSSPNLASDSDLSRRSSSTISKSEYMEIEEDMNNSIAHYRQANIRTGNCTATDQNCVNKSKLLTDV
# Procedure, shortened: (§1)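 HEK-293 cells carrying Kv1 channels, either stably expressed (Kv1.1, 1.2, 1.3, 1.4, 1.6, tandem Kv1.1 or 1.2 homotetramers) or transiently transfected (concatemers). Currents were recorded by automated whole-cell clamp with 2-3 MΩ pin-holes. Bath solution (mM): 135 NaCl, 5 KCl, 2 CaCl2, 2 MgCl2, 5 Hepes, 10 sucrose, pH 7.4. Holding potential was −90 mV, with steps to +20 mV for 300 ms. The 10 mM stocks were made in extracellular solution and diluted before use. The readout was steady-state current averaged after 200 ms, and peak current for Kv1.4.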
# Kv1.4 = Kv1.4 (Rattus norvegicus, UniProt P15385); assay: Inhibition of recombinant rat Kv1.4 expressed in HEK293 cells at 10 uM at -90 mV holding potential by whole cell patch clamp Qpatch method relative to control; type: cell-based; conditions: HEK293 cells expressing recombinant rat Kv1.4; procedure, shortened: as §1
# Chain of Kv1.4 (P15385 whole entry): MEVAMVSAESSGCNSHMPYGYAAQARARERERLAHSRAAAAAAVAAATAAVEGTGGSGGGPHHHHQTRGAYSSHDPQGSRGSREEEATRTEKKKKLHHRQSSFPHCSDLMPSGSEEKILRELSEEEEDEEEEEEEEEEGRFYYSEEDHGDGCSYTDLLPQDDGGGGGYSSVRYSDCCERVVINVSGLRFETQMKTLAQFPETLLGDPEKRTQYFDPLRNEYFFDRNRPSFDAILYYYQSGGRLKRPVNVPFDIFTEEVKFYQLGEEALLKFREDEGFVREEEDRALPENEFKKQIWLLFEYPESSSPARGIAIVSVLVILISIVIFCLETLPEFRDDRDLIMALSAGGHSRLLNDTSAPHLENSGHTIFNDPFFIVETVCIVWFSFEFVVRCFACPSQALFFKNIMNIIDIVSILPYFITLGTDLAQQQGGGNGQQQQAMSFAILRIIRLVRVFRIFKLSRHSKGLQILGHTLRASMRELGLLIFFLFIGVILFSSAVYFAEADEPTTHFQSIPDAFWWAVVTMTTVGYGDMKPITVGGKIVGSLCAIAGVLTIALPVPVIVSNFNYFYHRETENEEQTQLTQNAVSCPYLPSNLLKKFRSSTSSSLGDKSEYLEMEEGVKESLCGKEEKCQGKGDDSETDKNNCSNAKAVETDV
# [3] = target: Potassium voltage-gated channel subfamily A member 3 (Rattus norvegicus) (UniProt P15384); assay: Inhibition of recombinant rat Kv1.3 expressed in HEK293 cells at 10 uM at -90 mV holding potential by whole cell patch clamp Qpatch method relative to control; type: cell-based; procedure, shortened: as §1
# Chain of Potassium voltage-gated channel subfamily A member 3 (Rattus norvegicus) (P15384 whole entry): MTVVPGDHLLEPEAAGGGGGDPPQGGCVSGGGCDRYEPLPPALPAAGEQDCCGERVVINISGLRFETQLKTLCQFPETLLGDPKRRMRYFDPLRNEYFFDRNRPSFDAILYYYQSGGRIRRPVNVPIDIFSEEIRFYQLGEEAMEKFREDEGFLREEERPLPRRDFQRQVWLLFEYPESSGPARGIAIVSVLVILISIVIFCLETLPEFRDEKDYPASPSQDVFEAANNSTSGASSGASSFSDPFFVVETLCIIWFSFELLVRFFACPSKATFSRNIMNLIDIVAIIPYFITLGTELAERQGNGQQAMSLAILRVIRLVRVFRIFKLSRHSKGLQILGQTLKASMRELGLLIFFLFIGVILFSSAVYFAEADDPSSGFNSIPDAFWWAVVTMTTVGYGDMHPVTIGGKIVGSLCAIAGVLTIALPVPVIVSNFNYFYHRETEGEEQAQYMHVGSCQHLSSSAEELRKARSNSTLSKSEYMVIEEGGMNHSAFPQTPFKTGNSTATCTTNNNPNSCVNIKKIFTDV
# [4] = target: Potassium voltage-gated channel subfamily A member 1 (Rattus norvegicus) (UniProt P10499); assay: Inhibition of recombinant rat Kv1.1 expressed in HEK293 cells at 10 uM at -90 mV holding potential by whole cell patch clamp Qpatch method relative to control; type: cell-based; procedure, shortened: as §1
# Chain of Potassium voltage-gated channel subfamily A member 1 (Rattus norvegicus) (P10499 whole entry): as the sequence (P10499 whole entry) above
# Kv1.2 = Kv1.2 (Rattus norvegicus, UniProt P63142); assay: Inhibition of recombinant rat Kv1.2 expressed in HEK293 cells at 10 uM at -90 mV holding potential by whole cell patch clamp Qpatch method relative to control; type: cell-based; conditions: HEK293 cells expressing recombinant rat Kv1.2; procedure, shortened: as §1
# Chain of Kv1.2 (P63142 whole entry): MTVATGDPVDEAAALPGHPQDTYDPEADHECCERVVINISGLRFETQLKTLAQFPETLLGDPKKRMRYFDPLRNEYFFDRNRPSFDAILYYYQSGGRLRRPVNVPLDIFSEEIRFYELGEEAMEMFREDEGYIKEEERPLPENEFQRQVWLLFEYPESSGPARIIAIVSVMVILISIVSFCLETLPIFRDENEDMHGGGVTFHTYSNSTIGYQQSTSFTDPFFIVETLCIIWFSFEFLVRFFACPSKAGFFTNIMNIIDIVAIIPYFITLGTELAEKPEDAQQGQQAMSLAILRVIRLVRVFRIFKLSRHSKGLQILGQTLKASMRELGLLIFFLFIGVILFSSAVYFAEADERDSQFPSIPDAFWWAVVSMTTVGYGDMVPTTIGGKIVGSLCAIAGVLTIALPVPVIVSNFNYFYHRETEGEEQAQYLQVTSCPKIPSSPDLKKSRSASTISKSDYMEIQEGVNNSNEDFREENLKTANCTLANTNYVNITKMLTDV
# Kv1.6 = Kv1.6 (Rattus norvegicus, UniProt P17659); assay: Inhibition of recombinant rat Kv1.6 expressed in HEK293 cells at 10 uM at -90 mV holding potential by whole cell patch clamp Qpatch method relative to control; type: cell-based; conditions: HEK293 cells expressing recombinant rat Kv1.6; procedure, shortened: as §1
# Chain of Kv1.6 (P17659 whole entry): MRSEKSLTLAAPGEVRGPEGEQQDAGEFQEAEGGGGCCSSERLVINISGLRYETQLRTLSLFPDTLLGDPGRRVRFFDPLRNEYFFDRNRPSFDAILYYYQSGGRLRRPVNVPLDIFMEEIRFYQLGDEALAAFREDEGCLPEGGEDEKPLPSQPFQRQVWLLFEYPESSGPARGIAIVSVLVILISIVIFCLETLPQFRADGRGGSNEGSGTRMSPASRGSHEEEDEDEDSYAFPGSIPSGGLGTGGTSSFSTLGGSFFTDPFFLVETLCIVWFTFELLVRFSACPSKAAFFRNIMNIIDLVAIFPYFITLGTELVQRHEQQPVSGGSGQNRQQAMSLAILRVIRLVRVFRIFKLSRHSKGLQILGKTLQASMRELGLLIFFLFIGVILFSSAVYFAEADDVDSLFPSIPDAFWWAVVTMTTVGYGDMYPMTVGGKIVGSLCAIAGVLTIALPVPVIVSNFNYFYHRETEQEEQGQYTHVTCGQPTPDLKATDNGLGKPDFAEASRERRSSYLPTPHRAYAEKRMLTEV
# HEK293 = assay: Phototoxicity against HEK293 cells under UV irradiation; type: cell-based; conditions: human
# [5] = target: Potassium voltage-gated channel subfamily A member 1 (Rattus norvegicus) (UniProt P10499); assay: Inhibition of recombinant rat Kv1.1 expressed in HEK293 cells assessed as shift of half maximal vale for activation at 10 uM at -90 mV holding potential by whole cell patch clamp Qpatch method; type: cell-based
# [6] = target: Potassium voltage-gated channel subfamily A member 1 (Rattus norvegicus) (UniProt P10499); assay: Inhibition of recombinant rat Kv1.1 concatamer expressed in HEK293 cells assessed as time constant for activation of Kv1.1 channel current at -90 mV holding potential by whole cell patch clamp Qpatch method (reference value: 2.2 +/- 0.1 ms); type: cell-based
# [7] = target: T3, Potassium voltage-gated channel subfamily A member 1/2 (Kv1.1/Kv1.2) (Rattus norvegicus, UniProt P10499+P63142); assay: Inhibition of recombinant rat Kv(1.1)3/Kv1.2 expressed in HEK293 cells at -90 mV holding potential by whole cell patch clamp Qpatch method; type: cell-based; procedure, shortened: as §1
# [8] = target: T4, Potassium voltage-gated channel subfamily A member 1/2 (Kv1.1/Kv1.2) (Rattus norvegicus) (UniProt P10499+P63142); assay: Inhibition of recombinant rat Kv1.2/1.1/1.2/1.1 expressed in HEK293 cells at 10 uM at -90 mV holding potential by whole cell patch clamp Qpatch method relative to control; type: cell-based; procedure, shortened: as §1
# T4 sequence (P10499 whole entry, looked up): as the sequence (P10499 whole entry) above
# T4 sequence (P63142 whole entry, looked up): as the sequence (P63142 whole entry) above
# [9] = Partition coefficient, logP of the compound; type: physicochemical; conditions: octanol/water
# [10] = Neurotoxicity in C57BL/6J mouse corpus callosum assessed as effect on amplitude of unmyelinated axon N2 wave at 10 uM relative to baseline; type: toxicity, tissue-based; conditions: ex_vivo
# Procedure, shortened: (§2)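 Male C57BL/6J mice (16 weeks old) kept on normal diet for 8 weeks (n = 5). Coronal slices (400 µm) containing hippocampus. CC stimulated monopolarly at 0.033 Hz (100 µs); field cAPs recorded on contralateral CC at 40–50% maximum response. After 10 min of stable baseline, compound applied at 1 or 10 µM from 10 mM aCSF stock. Mean ± SEM; n = animals.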
# [11] = target: T3, Potassium voltage-gated channel subfamily A member 1/2 (Kv1.1/Kv1.2); assay: Inhibition of recombinant rat Kv1.1/Kv(1.2)3 expressed in HEK293 cells at -90 mV holding potential by whole cell patch clamp Qpatch method; type: cell-based; procedure, shortened: as §1
# [12] = target: T3, Potassium voltage-gated channel subfamily A member 1/2 (Kv1.1/Kv1.2); assay: Inhibition of recombinant rat Kv(1.1)2/Kv(1.2)2 expressed in HEK293 cells at -90 mV holding potential by whole cell patch clamp Qpatch method; type: cell-based; procedure, shortened: as §1
# [13] = target: Potassium voltage-gated channel subfamily A member 2 (Rattus norvegicus, UniProt P63142); assay: Inhibition of recombinant rat Kv1.2(4) expressed in HEK293 cells at -90 mV holding potential by whole cell patch clamp Qpatch method; type: cell-based; procedure, shortened: as §1
# Chain of Potassium voltage-gated channel subfamily A member 2 (P63142 whole entry): as above
# [14] = (§3) Neuroprotective activity against cuprizone-induced demyelination in C57BL/6J mouse corpus callosum assessed as improvement in neuronal conduction by measuring increase in amplitude of unmyelinated axon N2 wave at 1 uM relative to baseline; type: functional
# Procedure, shortened: as §2, with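 “fed chow with 0.2% cuprizone” for “kept on normal diet”, “7).” for “5).”, “µs); extracellular” for “µs);”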
# [15] = Neurotoxicity in C57BL/6J mouse corpus callosum assessed as effect on amplitude of unmyelinated axon N2 wave at 1 uM relative to baseline; type: toxicity, tissue-based; conditions: ex_vivo; procedure, shortened: as §2
# [16] = target: Potassium voltage-gated channel subfamily A member 1 (Rattus norvegicus) (UniProt P10499); assay: Inhibition of recombinant rat Kv1.1 expressed in HEK293 cells assessed as time constant for activation of Kv1.1 channel current at 10 uM at -90 mV holding potential by whole cell patch clamp Qpatch method (reference value: 1.9 +/- 0.15 ms); type: cell-based
# [17] = target: T4, Potassium voltage-gated channel subfamily A member 1/2 (Kv1.1/Kv1.2) (Rattus norvegicus); assay: Inhibition of recombinant rat Kv1.2/1.2/1.1/1.1 expressed in HEK293 cells at 10 uM at -90 mV holding potential by whole cell patch clamp Qpatch method relative to control; type: cell-based; procedure, shortened: as §1
# [18] = target: T1, Potassium voltage-gated channel subfamily A member 1; assay: Inhibition of Kv1.1 (unknown origin) expressed in HEK293 cells by whole cell patch clamp Qpatch method; type: cell-based; procedure, shortened: as §1
# [19] = target: T4, Potassium voltage-gated channel subfamily A member 1/2 (Kv1.1/Kv1.2) (Rattus norvegicus); assay: Inhibition of recombinant rat Kv1.1/1.1/1.2/1.2 expressed in HEK293 cells at 10 uM at -90 mV holding potential by whole cell patch clamp Qpatch method relative to control; type: cell-based; procedure, shortened: as §1
# [20] = target: T4, Potassium voltage-gated channel subfamily A member 1/2 (Kv1.1/Kv1.2) (Rattus norvegicus); assay: Inhibition of recombinant rat Kv(1.1)2/Kv(1.2)2 expressed in HEK293 cells assessed as time constant for activation of Kv1.1 channel current at 10 uM at -90 mV holding potential by whole cell patch clamp Qpatch method (reference value: 2.8 +/- 0.4 ms); type: cell-based
# [21] = (§4) Neuroprotective activity against cuprizone-induced demyelination in C57BL/6J mouse corpus callosum assessed as improvement in neuronal conduction by measuring increase in amplitude of unmyelinated axon N2 wave at 10 uM relative to baseline; type: functional
# Procedure, shortened: as §2, with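 “fed chow with 0.2% cuprizone” for “kept on normal diet”, “7).” for “5).”, “µs); extracellular” for “µs);”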
# [22] = target: T2, Potassium voltage-gated channel subfamily A member 1; assay: Inhibition of recombinant rat Kv(1.1)4 expressed in HEK293 cells at -90 mV holding potential by whole cell patch clamp Qpatch method; type: cell-based; procedure, shortened: as §1
# [23] = target: T4, Potassium voltage-gated channel subfamily A member 1/2 (Kv1.1/Kv1.2) (Rattus norvegicus); assay: Inhibition of recombinant rat Kv(1.1)3/Kv1.2 expressed in HEK293 cells assessed as time constant for activation of Kv1.1 channel current at 10 uM at -90 mV holding potential by whole cell patch clamp Qpatch method (reference value: 3.1 +/- 0.2 ms); type: cell-based
# Mus musculus [24] = species: Mus musculus; assay: as §3; type: functional
# Procedure, shortened: as §2, with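 “fed chow with 0.2% cuprizone” for “kept on normal diet”, “7).” for “5).”, “µs); extracellular” for “µs);”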
# Mus musculus [25] = species: Mus musculus; assay: as §4; type: functional
# Procedure, shortened: as §2, with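 “fed chow with 0.2% cuprizone” for “kept on normal diet”, “7).” for “5).”, “µs); extracellular” for “µs);”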
# T1 sequence (Q09470 whole entry): as the sequence (P10499 whole entry) above, with A9V, I202V, T213N, I449M, A471V, G476A, A480T, T481A, D482N counted along it
structure (smiles),measurement,setting,value
COc1ccc([C@@H]2Sc3ccccc3N(CCN(C)C)C(=O)[C@@H]2OC(C)=O)cc1 [DILTIAZEM],IC50,[1],144 µM
CC(C)(C)OC(=O)NCCNC(=O)c1ccc(-c2c3nc(c(-c4ccc(C(=O)NCCNC(=O)OC(C)(C)C)cc4)c4ccc([nH]4)c(-c4ccc(C(=O)NCCNC(=O)OC(C)(C)C)cc4)c4nc(c(-c5ccc(C(=O)NCCNC(=O)OC(C)(C)C)cc5)c5ccc2[nH]5)C=C4)C=C3)cc1,IC50,[2],13 µM
CC[N+](CC)(CC)CC [TETRYLAMMONIUM],IC50,[1],30 µM
COC(=O)C1=C(C)NC(C)=C(C(=O)OC)C1c1ccccc1[N+](=O)[O-] [NIFEDIPINE],IC50,[1],96 µM
Cc1ccc(C(c2ccc(C)cc2)(c2ccc(C(=O)NCCCCN)[nH]2)c2ccc(C(=O)NCCCCN)[nH]2)cc1.Cl.Cl,inhibition at 10 µM,Kv1.4,3%
same,inhibition,[3],8%
same,inhibition,[4],8%
same,inhibition at 10 µM,Kv1.2,3%
same,inhibition at 10 µM,Kv1.6,4%
same,Activity,HEK293,Non-Toxic
Cc1ccc(C(c2ccc(C)cc2)(c2ccc(C(=O)NCCN)[nH]2)c2ccc(C(=O)NCCN)[nH]2)cc1.Cl.Cl,V1/2,[5],40 mV
same,TIME,[6],5.42e-06 h
same,IC50,[7],54 µM
same,inhibition,[8],15%
same,logP,[9],-1.05
same,Activity,[10],102.6%
same,IC50,[11],> 100 µM
same,IC50,[12],57 µM
same,inhibition at 10 µM,Kv1.4,5%
same,IC50,[13],> 100 µM
same,Activity,[14],108.2%
same,Activity,[15],100.9%
same,inhibition,[3],15%
same,TIME,[16],5.64e-06 h
same,inhibition,[17],15%
same,inhibition,[4],40%
same,IC50,[18],16 µM
same,inhibition,[19],13%
same,TIME,[20],5e-06 h
same,inhibition at 10 µM,Kv1.2,1%
same,inhibition at 10 µM,Kv1.6,1%
same,Activity,[21],127.8%
same,IC50,[22],14 µM
same,Activity,HEK293,Non-Toxic
same,IC50,[2],16 µM
same,TIME,[23],3.89e-06 h
COc1cc(CNC(=O)CCCC/C=C/C(C)C)ccc1O [CAPSAICIN],IC50,[1],29 µM
O=C(NCC1CCCCN1)c1cc(OCC(F)(F)F)ccc1OCC(F)(F)F (stereo not drawn) [FLECAINIDE],IC50,[1],209 µM
Nc1ccncc1 [DALFAMPRIDINE],Activity,[10],105.7%
same,Activity,Mus musculus [24],inactive
same,Activity,[15],105.3%
same,Activity,Mus musculus [25],inactive
Cc1ccc(C(c2ccc(C)cc2)(c2ccc(C(=O)NCCCN)[nH]2)c2ccc(C(=O)NCCCN)[nH]2)cc1.Cl.Cl,inhibition at 10 µM,Kv1.4,16%
same,inhibition,[3],32%
same,inhibition,[4],35%
same,inhibition at 10 µM,Kv1.2,6%
same,inhibition at 10 µM,Kv1.6,5%
same,Activity,HEK293,Non-Toxic
